Source: PubChem BioAssay (several laboratories)
In the library only some 9.3% were active in any assay of this set; here they are far more common.
D1 mod = D1 dopamine receptor (human) allosteric modulation; HEK293 D1, CRE-luciferase, dopamine EC30 potentiation; actives deviate in either direction; B-score at 10 µM; 5.9% of 58,000 active; AID 641;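 active means luminescence count or its row- and column-corrected plate score outside the 99.7% band of the plate's sample wells, on either side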
Target sequence (P21728 whole entry, looked up): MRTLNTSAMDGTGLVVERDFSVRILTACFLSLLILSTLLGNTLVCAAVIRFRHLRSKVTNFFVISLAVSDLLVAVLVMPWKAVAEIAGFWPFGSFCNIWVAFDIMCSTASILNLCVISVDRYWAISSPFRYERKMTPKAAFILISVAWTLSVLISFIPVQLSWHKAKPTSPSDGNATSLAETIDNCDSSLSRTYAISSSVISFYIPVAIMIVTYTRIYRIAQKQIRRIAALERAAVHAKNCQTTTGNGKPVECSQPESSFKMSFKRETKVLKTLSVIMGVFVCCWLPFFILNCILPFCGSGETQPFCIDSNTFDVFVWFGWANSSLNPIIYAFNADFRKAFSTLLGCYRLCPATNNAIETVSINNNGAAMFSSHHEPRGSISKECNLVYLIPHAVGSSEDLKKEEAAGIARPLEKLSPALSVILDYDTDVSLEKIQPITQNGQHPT
hDAT+cocaine = human DAT dopamine uptake with cocaine, either direction. Q01959. LLC-PK1 hDAT cells, [14C]-dopamine uptake with cocaine IC80; actives deviate in either direction. B-score at 10 µM. 1.3% of 110,000 active. AID 449768;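 active means Z score or B-score, a plate-position-corrected score, falls beyond the plate's 99.7% confidence bounds, in either direction; inactive means both scores lie inside the 99.7% bounds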;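 further: scored against the spread of the other compound wells on the same plate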
E coli WT exp = blocks growth of wild type E. coli BW25113; OD600 absorbance; growth inhibition, % at 100 µM; 0.15% of 98,000 active;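 active means growth inhibition above about 50% at one test dose, limit read from the data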;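 further: growth measured after 20 h incubation at 37 °C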
PostGolgi yeast = growth inhibition of a yeast mutant, post-Golgi transport screen; 0.9% of 98,000 active; inhibition, % at 10 µM; post-Golgi transport phenotypic cell assay;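 further: yeast cells grown in 1536-well plates; yeast grown about 18 h at 30C before absorbance read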
PostGolgi ctrl = yeast control strain growth, post-Golgi counter-screen | 5% of 98,000 active | inhibition, % at 10 µM | AID 738 | efflux-deficient yeast background strain, growth absorbance A615, 16 h
Ecoli tolC = E. coli tolC mutant growth inhibition; E. coli BW25113 tolC mutant growth, OD615; growth inhibition, % at 10 µM (by protocol); 2.2% of 65,000 active;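 active means growth inhibition at or above a cutoff equal to the mean over every tested compound plus 3 SD, cut at about 60% in these data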;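 further: growth measured after 20 h incubation at 37 °C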
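signal = optical density read at 615 nm | test system = E. coli ΔtolC::kan strain BW25113 | timing = 20 h compound exposure of bacteria at 37 °C | buffer or medium = LB medium plus 50 µg/mL kanamycin | compound dosing = 10 µM final, single dose | evaluation = % inhibition of E. coli growth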
D1 PAM confirm = confirmation of human D1 dopamine receptor allosteric modulators. 88% of 2,200 active. HEK293 D1 CRE-luciferase, dopamine EC30 potentiation; hits give high values. shares compounds with D1 mod. luminescence at 10 µM. AID 642;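 active means luminescence in either of two replicates above the same-plate mean plus 3 SD of the low-dose dopamine control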
D1 ag no DA = D1 (human) signaling in absence of dopamine | shares compounds with D1 mod | HEK293 D1 CRE-luciferase, luminescence, no dopamine; hits give high values | luminescence at 10 µM | 0.8% of 1,900 active | AID 646; in the data active means luminescence above about 3900
Isoprot counter = alters isoproterenol CRE-luciferase response in HEK293 cells. 63% of 2,200 active. HEK293 D1 CRE-luciferase, isoproterenol EC30 counter-screen. AID 647. shares compounds with D1 mod. calls only at 10 µM;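 active means luminescence in either replicate above plate mean of wells with a partly effective reference agonist dose plus 3 SD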;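 further: isoproterenol raises cAMP through native beta-adrenoceptor Gs so signal bypasses D1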
* = called active by the depositor; i = inactive; . = no result shown; + = active, no number. Unless noted, no stated cut-off is given here; in the data, active means inhibition above about 30%; inactive means the rest.

SMILES	D1 mod	hDAT+cocaine	E coli WT exp	PostGolgi yeast	PostGolgi ctrl	Ecoli tolC	D1 PAM confirm	D1 ag no DA	Isoprot counter
Cc1cc(N2CCOCC2)nc(-c2ccc([N+](=O)[O-])cc2)n1	.	.	-7	0	10	.	.	.	.
CC(NC(=O)C1CCCN(C(=O)N(C)C)C1)c1ccccc1 (stereo not drawn)	.	0.53	4	1	0	.	.	.	.
CC/C(=C\C1CCCCC1)C(NP(=O)(c1ccccc1)c1ccccc1)c1ccccc1 (stereo not drawn)	.	-0.036	.	.	.	.	.	.	.
CC(=O)N1CCN=C1SCc1cccc(C(F)(F)F)c1	4.9*	0.42	1	1	5	-12	10200*	1640	+
COc1cc(C2C(C#N)=C(N)Oc3cc(O)ccc32)cc2c1OCO2 (stereo not drawn)	4.1*	-1.3	8	-7	9	9	11740*	1532	+
CC(=O)O[C@]1(C(C)=O)CC[C@H]2[C@@H]3C=C(Cl)C4=CC(=O)[C@@H]5C[C@@H]5[C@]4(C)[C@H]3CC[C@@]21C	.	-0.46	.	.	.	.	.	.	.
COc1cc2c(cc1OC)C(C)N(C(=O)c1cc3ccccc3o1)CC2 (stereo not drawn)	15*	0.045	-11	-6	22	18	16968*	1740	+
CCOC(=O)C[C@H]1c2ccccc2S(=O)(=O)N1c1cccc(OC)c1	.	-0.09	.	.	.	.	.	.	.
O=C1N[C@@H](Cc2ccccc2)C(=O)N2[C@@H]1C[C@@]1(Br)c3ccccc3N(S(=O)(=O)c3ccccc3)[C@@H]21	.	-0.98	.	.	.	.	.	.	.
COc1ccc(CSc2n[nH]c(C)n2)cc1Br	6.5*	-0.79	7	17	9	11	10580*	.	+
CCn1cc(C(=O)NCc2cccs2)c(=O)c2cc(S(=O)(=O)N3CCOCC3)ccc21	0.79	.	.	.	.	-7	.	.	.
Cc1ccc(CNC(=O)C2CCC(CNc3c(N4CCOCC4)c(=O)c3=O)CC2)cc1 (stereo not drawn)	.	1.1	-9	-4	-2	.	.	.	.
CNC(=O)N(C1=NCC(C)S1)c1ccc(F)cc1F (stereo not drawn)	5.3*	-0.08	9	-3	11	1	16972*	1640	+
CCO[C@@H]1OC(C(=O)NCc2ccccc2)=C[C@H](c2ccc(Br)cc2)[C@H]1CCCO	.	0.37	.	.	.	.	.	.	.
Cc1ccc(-c2cc(C(=O)Nc3ccc4c(c3)OCCO4)c3ccccc3n2)cc1	.	2.1	-6	-5	15	.	.	.	.
COc1ccc(CN2C(=O)c3cccnc3C2Nc2cc(Cl)c(OC)cc2OC)cc1 (stereo not drawn)	6.5*	1.1	-11	28	11	-1	10420*	.	+
Cc1ccc(-n2c(=O)cc(N3CC(C)CC(C)C3)[nH]c2=O)cc1 (stereo not drawn)	3.6*	-1.5	-13	-10	8	1	3236*	1556	i
COC(=O)C1=C(C)Nc2ccc(C)cc2S1	8.7*	0.4	4	-5	14	-11	11576*	1468	+
COc1ccc(N2CCN(c3nc(Nc4ccc(F)cc4)nc(OC)n3)CC2)cc1	.	0.34	0	-4	-10	.	.	.	.
O=C(CSc1nnc2scc(-c3ccc(Cl)cc3)n12)NCc1ccc2c(c1)OCO2	6.3*	-0.0078	-9	8	-11	8	13884*	1740	+
O=c1/c(=C/c2cccc3ccccc23)sc2ncnn12	3.8*	0.43	3	3	14	3	6052	1796	i
CC(C)Cn1c(SCC#N)nc2ccccc2c1=O	8.6*	-0.89	-8	-2	11	5	15244*	1668	+
COC(=O)C1=C(C)NC(=O)NC1C1CC=CCC1 (stereo not drawn)	3.3*	-0.23	-4	-6	8	-15	4764	1316	i
COc1ccc(Cl)cc1NC(=S)NCc1ccco1	.	0.047	4	-17	10	.	.	.	.
COc1cc(S(=O)(=O)N2CCN(c3ccccc3)CC2)ccc1Cl	0.41	-0.58	4	12	19	10	.	.	.
SMILES	D1 mod	hDAT+cocaine	E coli WT exp	PostGolgi yeast	PostGolgi ctrl	Ecoli tolC	D1 PAM confirm	D1 ag no DA	Isoprot counter
COc1cc(S(=O)(=O)N2CCOCC2)ccc1NC(=O)COC(=O)c1ccccn1	-0.67	-0.59	-2	6	4	-3	.	.	.
O=C(NCc1ccco1)c1nn(-c2ccccc2)c(=O)c2ccccc12	5.2*	-0.19	-5	-5	-2	3	15012*	1664	i
N#Cc1cc2ccccc2nc1SCc1ccccn1	4.4*	-0.52	-1	10	1	20	8624*	.	+
CCOC(=O)N1CCN(C(=O)c2ccc(Cl)c(S(=O)(=O)Nc3ccccc3)c2)CC1	6.1*	1.1	1	0	8	3	15076*	1588	i
O=c1c2ccccc2nc(N2CCN(c3ccccc3)CC2)n1Cc1ccccc1	-0.2	0.1	-13	-3	29	28	.	.	.
CN1C(=O)C2(C(C#N)=C(N)Oc3c2oc(CO)cc3=O)c2ccccc21 (stereo not drawn)	8.9*	0.009	5	9	0	-23	5568	1636	i
O=C(c1c(F)c(F)c(F)c(F)c1F)N1CCN(c2cccc(C(F)(F)F)c2)CC1	1.8	-0.25	-14	9	17	49	.	.	.
COc1cc(C)nc(NS(=O)(=O)c2ccc(C)cc2)n1	0.41	-0.58	1	0	5	2	.	.	.
N#CC(c1ccc(Cl)cc1)(c1ncc(C(F)(F)F)cc1Cl)N1CCOCC1 (stereo not drawn)	.	.	0	14	14	.	.	.	.
C=CCN1c2ccccc2[C@]23C[C@@H](C(=O)OC)N(C(=O)NCCC)C2=NC(C(=O)OC)=C(C(=O)OC)[C@H]13	.	0.89	.	.	.	.	.	.	.
Cc1ccc(S(=O)(=O)C(C)C(=O)c2ccc3c(c2)OCCO3)cc1 (stereo not drawn)	.	-1.1	3	8	21	.	.	.	.
Cn1c(CSCc2ccc(Cl)cc2)nnc1SCC(=O)Nc1nc2ccccc2s1	.	-0.48	-15	5	6	.	.	.	.
Cc1noc(NS(=O)(=O)c2ccc(N3Cc4ccccc4C3=O)cc2)c1C	6.6*	0.37	14	-3	3	18	15188*	1676	+
COc1ccccc1-c1nn2c(-c3ccccc3Cl)nnc2s1	0.52	.	.	.	.	2	.	.	.
Cc1cc(C(=O)COC(=O)c2n[nH]c3ccccc23)c(C)n1C	.	0.2	4	-1	5	13	.	.	.
CCn1cnc2sc(C(=O)N(Cc3ccc(N(C)C)cc3)Cc3ccco3)c(C)c2c1=O	4.9*	0.11	-8	12	39*	5	12360*	.	+
